How the values were obtained:
DmOBP69a = details: ref Bentzur et al., 2018; cited from earlier work
DsOBP76a = biological target: T1, DsOBP76a (Drosophila suzukii, UniProt A0AB39ZCT4); experiment: Fluorescence competition binding assay with bis-ANS, recombinant DsOBP76a; details: for binding to DsOBP76a (in words): fluorescence competition binding assay
T1 sequence (A0AB39ZCT4 30-153): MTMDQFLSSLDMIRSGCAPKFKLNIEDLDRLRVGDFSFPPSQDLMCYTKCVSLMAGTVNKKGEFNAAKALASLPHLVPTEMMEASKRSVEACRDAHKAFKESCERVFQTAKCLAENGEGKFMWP
In short: (§1)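 Recombinant D. suzukii OBP expressed in E. coli BL21(DE3) (pET-30a), recovered from inclusion bodies in 8 M urea, Ni-NTA purified, refolded and dialysed into 50 mM Tris-HCl pH 7.4. Protein (2 μmol L−1 final) plus bis-ANS was titrated with ligand (1 mmol L−1 methanol stock). Excitation was 295 nm, with a 300–550 nm scan. Ki = IC50/(1+[bis-ANS]/Kbis-ANS), with Kbis-ANS from a Scatchard plot.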

DmOBP76a = details: ref Billeter and Levine, 2015; cited from earlier work
DsOBP69a = biological target: T2, DsOBP69a (Drosophila suzukii, UniProt A0AB39ZGK5); experiment: Fluorescence competition binding assay with bis-ANS, recombinant DsOBP69a; details: for binding to DsOBP69a (in words): fluorescence competition binding assay
T2 sequence (A0AB39ZGK5 25-148): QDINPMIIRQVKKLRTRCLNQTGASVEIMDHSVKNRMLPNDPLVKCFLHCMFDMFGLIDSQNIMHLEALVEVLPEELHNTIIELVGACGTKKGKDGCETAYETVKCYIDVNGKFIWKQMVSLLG
In short: as §1

DsOBP59h = details: ref Li et al., 2019; cited from earlier work
OBP28a = details: ref Gonzalez et al., 2019; cited from earlier work

Row | SMILES | binding to DsOBP76a (in words) (DsOBP76a) | binding to DsOBP69a (in words) (DsOBP69a) | affinity with DsOBP59h proteins (in words) (DsOBP59h) | Kd (DsOBP76a) | Kd (DsOBP69a) | other results
1 | CCCCCC/C=C\CCCCCCCCCCOC(C)=O [11-cis-Vaccenyl acetate] | do not bind | do not bind | – | – | – | binding to DmOBP69a (in words) (DmOBP69a): bind; binding to DmOBP76a (in words) (DmOBP76a): bind
2 | O=c1ccc2ccccc2o1 [Coumarin] | – | – | high affinity | 7.76 µM | 20.4 µM | –
3 | NC(=S)Nc1ccccc1 [N-Phenylthiourea] | not affinity | not affinity | not affinity | – | – | –
4 | CC[N+](CC)(CC(=O)Nc1c(C)cccc1C)Cc1ccccc1 [Denatonium benzoate] | not affinity | not affinity | not affinity | – | – | –
5 | CC(=O)/C=C/C1=C(C)CCCC1(C)C [β-Ionone] | – | – | – | 3.37 µM | 4.03 µM | affinity with OBP28a (in words) (OBP28a): strong affinity
6 | COc1ccc2cc3[n+](cc2c1OC)CCc1cc2c(cc1-3)OCO2 [Berberine chloride] | – | – | high affinity | 7.64 µM | 7.21 µM | –
7 | CCCCCC/C=C\CCCCCCCCCCCCCCC [(Z)-7-Tricosene] | – | – | – | – | 19.3 µM | –
8 | O=C1C[C@@H](c2ccc(O)cc2)Oc2cc(O)cc(O)c21 [Naringenin] | – | – | – | 24.1 µM | 23.8 µM | –

From PMC7970147 (Heliyon, 2021)
